Assay results from different studies.

SMILES	species	matrix	route	dose	notes	Tmax
COC(=O)C(NC(=O)c1cn(CCCCCF)c2ccccc12)C(C)(C)C (centres unmarked)	male Sprague-Dawley rat	plasma	subcutaneous	50 µg/kg	–	42.5 min
CN(C)C(=O)Oc1cc(OC(=O)N(C)C)cc(-c2cc3ccc(O)cc3o2)c1	male rat	plasma	oral	5 mg/kg	–	94.8 min
O=C(Nc1cccnn1)N1CCN([C@@H]2CCOc3cc(C(F)(F)F)ccc32)CC1	male Sprague-Dawley rat	plasma	oral	1 mg/kg	–	40.2 min
CC(C)(C)[C@H](NC(=O)[C@H](CCONC(=N)N)NC(=O)Cc1ccc(CNC(=N)N)cc1)C(=O)N[C@@H](CCONC(=N)N)C(=O)NCc1ccc(C(=N)N)cc1	male Sprague-Dawley rat	plasma	intraperitoneal	2.5 mg/kg	–	30 min
COc1ccc2c3c1O[C@H]1C[C@@H](OC(=O)c4ccccc4)C=C[C@@]31CCN(C)C2	rat	brain	intravenous	5 mg/kg	–	4.8 min
CCCCCCCC(=O)N[C@@H](CCCCN)C(=O)N[C@@H](CCCCN)C(=O)N[C@@H](C)C(=O)N[C@@H](CC(C)C)C(=O)N[C@@H](CCCCN)C(=O)N[C@@H](CC(C)C)C(=O)N[C@@H](C)C(=O)N[C@@H](CCCCN)C(=O)N[C@@H](CCCCN)C(=O)N1CCC[C@H]1C(=O)N[C@@H](CC(C)C)C(=O)N[C@@H](CCCCN)C(=O)N[C@@H](CC(C)C)C(=O)N[C@@H](CC(C)C)C(=O)N[C@@H](CCCCN)C(N)=O	male Sprague-Dawley rat	blood	intravenous	3 mg/kg	infusion	40.2 min
Cl.Cl.O=C(CCN1CCCCC1)c1ccc(-c2ccc(C(=O)CCN3CCCCC3)cc2)cc1	Sprague-Dawley rat	plasma	intravenous	5 mg/kg	–	1.8 min
Cc1ncc(C)n2nc(/C=C/c3nc(N4CCCC4)cc(N4CCOCC4)n3)nc12	male Sprague-Dawley rat	plasma	oral	0.3 mg/kg	–	162 min
